According to ChEMBL document CHEMBL5712092, “NeuroD1 Dictates Tumor Cell Differentiation in Medulloblastoma” (Cell Rep, 2020):
Active and inactive are the calls of the source. No cut-off for these calls is given here.

Legend:
[1] = system: Medulloblastoma cell; test: Antitumor activity in human medulloblastoma cells xenografted in CB17/SCID mouse at 50 mg/kg po, administered once a day; assay type: functional, organism-based
[2] = system: Medulloblastoma cell; test: Induction of cell differentiation activity in human medulloblastoma cells xenografted in CB17/SCID mouse assessed as increase in NeuN expression at 100 mg/kg po, administered once a day by immunocytochemistry analysis; assay type: functional, organism-based
[3] = Toxicity in CB17/SCID mouse xenografted with human medulloblastoma cells asessed as body weight loss at 100 mg/kg po, administered once a day; assay type: organism-based; settings: in vivo
[4] = system: Medulloblastoma cell; test: Induction of cell differentiation activity in human medulloblastoma cells xenografted in CB17/SCID mouse assessed as increase in NeuN expression at 50 mg/kg po, administered once a day by immunocytochemistry analysis; assay type: functional, organism-based
[5] = system: Medulloblastoma cell; test: Increase of apoptosis in human medulloblastoma cells xenografted in CB17/SCID mouse assessed as cleaved caspase-3 expression at 50 mg/kg po, administered once a day by immunocytochemistry analysis; assay type: functional, organism-based
[6] = system: Medulloblastoma cell; test: Antitumor activity in human medulloblastoma cells xenografted in CB17/SCID mouse at 100 mg/kg po, administered once a day; assay type: functional, organism-based
[7] = system: Mus musculus; test: Antitumor activity in human medulloblastoma cells xenografted in CB17/SCID mouse assessed as increase in NeuroD1 expression at 50 mg/kg po, administered once a day by Western blot analysis; assay type: functional, organism-based
[8] = Toxicity in CB17/SCID mouse xenografted with human medulloblastoma cells asessed as body weight loss at 50 mg/kg po, administered once a day; assay type: organism-based; settings: in vivo
[9] = system: Medulloblastoma cell; test: Antiproliferative activity in human medulloblastoma cell assessed as decrease in BrdU+ cells at 1 uM after 48 hrs by immunocytochemistry analysis relative to vehicle control; assay type: functional, cell-based
How it was run: (§1)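 Cultured MB cells were exposed to inhibitor at 1 μM for 48 h, with DMSO as the vehicle control. Cells were pulsed with BrdU for 2 h, then immunostained for BrdU (proliferation) or p27/Kip1 (differentiation), with DAPI nuclear counterstain. Read-out was the percentage of positive cells.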

[10] = system: Medulloblastoma cell; test: Upregulation in NeuroD1 protein expression in human medulloblastoma cell by Western blot analysis; assay type: functional, cell-based
[11] = system: Medulloblastoma cell; test: Antitumor activity in human medulloblastoma cells xenografted in CB17/SCID mouse assessed as decrease in Ki67+ cells at 50 mg/kg po, administered once a day by immunocytochemistry analysis; assay type: functional, organism-based
[12] = system: Medulloblastoma cell; test: Antiproliferative activity in Ptch1-deficient mouse medulloblastoma cell after 48 hrs by CCK-8 assay; assay type: functional, cell-based
How it was run: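 MB cells from tumors of 30-week-old Ptch1+/− mice, dissociated by papain digestion and purified on a 35%/65% Percoll gradient. Cells were treated with a range of inhibitor concentrations for 48 h and viability was read by CCK8 assay. IC50 was taken as the concentration giving 50% inhibition of viability.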

[13] = system: Medulloblastoma cell; test: Antitumor activity in human medulloblastoma cells xenografted in CB17/SCID mouse assessed as increase in NeuroD1 expression at 100 mg/kg po, administered once a day by Western blot analysis; assay type: functional, organism-based
[14] = system: Cerebellar granule neurone; test: Antiproliferative activity in wild-type mouse SmoA1-expressing cerebellar granule neurone cells at P7 at 2 uM for 48h by immunocytochemistry analysis; assay type: functional, cell-based
How it was run: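 Cerebellar granule neuron precursors from wild-type pups were infected with SmoA1-GFP lentivirus. 48 h after infection they were treated with inhibitor at 2 μM for 48 h, with DMSO as control. Proliferation was scored as the percentage of EdU+ cells among infected cells by immunostaining.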

[15] = system: Medulloblastoma cell; test: Induction of cell differentiation activity in human medulloblastoma cell assessed as increase in p27/Kip1+ cells at 1 uM after 48 hrs by immunocytochemistry analysis; assay type: functional, cell-based; how it was run: as §1
[16] = system: Medulloblastoma cell; test: Increase of apoptosis in human medulloblastoma cells xenografted in CB17/SCID mouse assessed as cleaved caspase-3 expression at 100 mg/kg po, administered once a day by immunocytochemistry analysis; assay type: functional, organism-based
[17] = system: Medulloblastoma cell; test: Antitumor activity in human medulloblastoma cells xenografted in CB17/SCID mouse assessed as decrease in Ki67+ cells at 100 mg/kg po, administered once a day by immunocytochemistry analysis; assay type: functional, organism-based

| SMILES | Activity [1] | Activity [2] | Activity [3] | Activity [4] | Activity [5] | Activity [6] | Activity [7] | Activity [8] | Activity [9] | Activity [10] | Activity [11] | IC50 [12] | Activity [13] | Activity [14] | Activity [15] | Activity [16] | Activity [17] |
| --- | --- | --- | --- | --- | --- | --- | --- | --- | --- | --- | --- | --- | --- | --- | --- | --- | --- |
| CCCc1cc(C)[nH]c(=O)c1CNC(=O)c1cc(-c2ccc(N3CCN(C(C)C)CC3)nc2)cc2c1cnn2C(C)C | Active | Active | Non-Toxic | Active | Active | Active | Active | Non-Toxic | Active | Active | Active | 2.08 µM | Active | Active | Active | Active | Active |
| CC[C@H](C)n1cc(C)c2c(C(=O)NCc3c(C)cc(C)[nH]c3=O)cc(-c3ccc(N4CCNCC4)nc3)cc21 [GSK2816126] | Active | Active | Non-Toxic | Active | Active | Active | Active | Non-Toxic | Active | Active | Active | 4.64 µM | Active | Active | Active | Active | Active |
| CCN(c1cc(-c2ccc(CN3CCOCC3)cc2)cc(C(=O)NCc2c(C)cc(C)[nH]c2=O)c1C)C1CCOCC1 [TAZEMETOSTAT] | Active | Active | Non-Toxic | Active | Active | Active | Active | Non-Toxic | Active | Active | Active | 8.74 µM | Active | Active | Active | Active | Active |
